{"data": "Measured values collected from several papers", "CCKBR": "Gastrin/cholecystokinin type B receptor (CCKBR, Homo sapiens, UniProt P32239)", "FAAH": "Fatty-acid amide hydrolase 1 (FAAH, Homo sapiens, UniProt O00519)", "BDKRB1": "B1 bradykinin receptor (BDKRB1, Homo sapiens, UniProt P46663)", "MMP3": "Stromelysin-1 (MMP3, Homo sapiens, UniProt P08254)", "PTGS1": "Prostaglandin G/H synthase 1 (PTGS1, Homo sapiens, UniProt P23219)", "HTR2C": "5-hydroxytryptamine receptor 2C (HTR2C, Homo sapiens, UniProt P28335)", "note": "Each line is one published result; the experiments were not run side by side."}
{"Compound": "Cc1ncc(C)n2nc(/C=C/c3nc(N4CCCC4)cc(N4CCOCC4)n3)nc12", "target": "CCKBR", "read-out": "cell-free assay", "concentration": "10 µM", "inhibition [%]": -16}
{"Compound": "CN(C(=O)Oc1nsnc1N1CCCCC1)c1cccc(-c2ccccc2)c1", "target": "FAAH", "read-out": "enzyme activity", "mode": "inhibitor", "concentration": "10 µM", "notes": "cell membranes", "inhibition [%]": 13}
{"Compound": "C#Cc1n[nH]c2c(-c3cn([C@@H](C)c4ccccc4)c(=O)[nH]c3=O)cc(F)cc12", "target": "Aurora kinase C (AURKC, Homo sapiens, UniProt Q9UQB9)", "read-out": "enzyme activity", "mode": "inhibitor", "concentration": "0.1 µM", "inhibition [%]": -1.2}
{"Compound": "CN(C(=O)Oc1nsnc1N1CCCCC1)C1CCCCCCC1", "target": "FAAH", "read-out": "enzyme activity", "mode": "inhibitor", "concentration": "10 µM", "notes": "cell membranes", "inhibition [%]": 13}
{"Compound": "CC(C)Cn1cnc2c(N)nc3ccccc3c21", "target": "Melatonin receptor type 1A (MTNR1A, Homo sapiens, UniProt P48039)", "read-out": "ligand displacement", "method": "radioligand", "concentration": "10 µM", "inhibition [%]": 32}
{"Compound": "CC(C)N1CCC[C@H]1CNC(=O)c1cn(C2CCCC2)c(=O)c2c1c1ccccc1n2C", "target": "BDKRB1", "read-out": "ligand displacement", "method": "radioligand", "concentration": "10 µM", "inhibition [%]": 12}
{"Compound": "Nc1ncnc2c1ncn2[C@@H]1O[C@H](C[C@@H](N)CC[C@H](N)C(=O)O)[C@@H](O)[C@H]1O", "target": "mRNA cap guanine-N(7) methyltransferase (RNMT, Homo sapiens, UniProt O43148)", "read-out": "enzyme activity", "mode": "inhibitor", "concentration": "50 µM", "inhibition [%]": 98.2}
{"Compound": "COc1ccc(S(=O)(=O)N(CC(=O)NO)CC(C)C)cc1", "target": "MMP3", "read-out": "enzyme activity", "mode": "inhibitor", "concentration": "1 µM", "inhibition [%]": 100}
{"Compound": "O=C(Nc1cccnn1)N1CCN([C@@H]2CCOc3cc(C(F)(F)F)ccc32)CC1", "target": "PTGS1", "read-out": "enzyme activity", "mode": "inhibitor", "concentration": "20 µM", "inhibition [%]": 1}
{"Compound": "c1ccc(C(NCCNC(c2ccccc2)c2ccccc2)c2ccccc2)cc1", "target": "PTGS1", "read-out": "enzyme activity", "mode": "inhibitor", "concentration": "10 µM", "inhibition [%]": 66}
{"Compound": "CN(C)C(=O)COC(=O)Cc1ccc(OC(=O)c2ccc(NC(=N)N)cc2)cc1", "target": "MMP3", "read-out": "enzyme activity", "mode": "inhibitor", "concentration": "10 µM", "inhibition [%]": 27}
{"Compound": "CN(C(=O)Oc1nsnc1N1CCCCC1)c1ccc(Cl)cc1", "target": "FAAH", "read-out": "enzyme activity", "mode": "inhibitor", "concentration": "10 µM", "notes": "cell membranes", "inhibition [%]": 16}
{"Compound": "Cn1cc(-c2cccc(N3CCc4c(sc5c4CC(C)(C)C5)C3=O)c2CO)cc(Nc2ccncn2)c1=O", "target": "Aurora kinase A (AURKA, Homo sapiens, UniProt O14965)", "read-out": "enzyme activity", "mode": "inhibitor", "concentration": "1 µM", "inhibition [%]": 3}
{"Compound": "CCC(C)c1ccccc1OCC(=O)N1CCC(C(=O)Nc2ccc3c(c2)OCO3)CC1 (centres unmarked)", "target": "Trypanothione synthetase (Trypanosoma cruzi, UniProt Q9GT49)", "read-out": "enzyme activity", "mode": "inhibitor", "method": "absorbance", "concentration": "25 µM", "inhibition [%]": 5.5}
{"Compound": "COc1ccccc1N(C)C(=O)Oc1nsnc1N1CCCCC1", "target": "FAAH", "read-out": "enzyme activity", "mode": "inhibitor", "concentration": "10 µM", "notes": "cell membranes", "inhibition [%]": 18}
{"Compound": "N=C(N)c1ccc2cc(OC(=O)c3ccc(N=C(N)N)cc3)ccc2c1", "target": "Ubiquitin carboxyl-terminal hydrolase 10 (USP10, Homo sapiens, UniProt Q14694)", "read-out": "enzyme activity", "mode": "inhibitor", "concentration": "10 µM", "inhibition [%]": 0}
{"Compound": "COc1cc2c3c(c1OC)-c1cc4c(cc1CC3N(C)CC2)OCO4 (racemic)", "target": "HTR2C", "read-out": "ligand displacement", "method": "radioligand", "concentration": "10 µM", "inhibition [%]": 103}
{"Compound": "COCCN(CCOC)C(=O)[C@@]12C[C@@H]1[C@@H](n1cnc3c(N)nc(Cl)nc31)[C@H](O)[C@@H]2O", "target": "HTR2C", "read-out": "ligand displacement", "method": "radioligand", "concentration": "10 µM", "inhibition [%]": 12}
{"Compound": "CC(C)C[C@H](NC(=O)[C@H](Cc1ccccc1)NC(=O)c1cnccn1)B(O)O", "target": "Complement C1r subcomponent (Homo sapiens, UniProt P00736)", "read-out": "enzyme activity", "mode": "inhibitor", "concentration": "33 µM", "inhibition [%]": 44.5}
{"Compound": "c1ccc(OCc2cc(OC[C@@H]3CCN3)on2)cc1", "target": "Sigma intracellular receptor 2 (Tmem97, Rattus norvegicus, UniProt Q5U3Y7)", "read-out": "ligand displacement", "method": "radioligand", "concentration": "10 µM", "inhibition [%]": "< 50"}
{"Compound": "C[C@H](C(=O)N[C@H]1COc2ccccc2[C@@H]1S(C)(=O)=O)c1ccc(F)cc1", "target": "CCKBR", "read-out": "cell-free assay", "concentration": "10 µM", "inhibition [%]": 7}
{"Compound": "COCc1c(-c2cc3cc(C)cc(OC)c3s2)c2c(N)ncnn2c1CN1CCNC(=O)C1", "target": "BDKRB1", "read-out": "ligand displacement", "method": "radioligand", "concentration": "10 µM", "inhibition [%]": 5}
{"Compound": "CN(C(=O)Oc1nsnc1N1CCCCC1)C1CCCCCC1", "target": "FAAH", "read-out": "enzyme activity", "mode": "inhibitor", "concentration": "10 µM", "notes": "cell membranes", "inhibition [%]": 21}
{"Compound": "COc1cc(Nc2ncc(F)c(Nc3ccc4c(n3)NC(=O)C(C)(C)O4)n2)cc(OC)c1OC", "target": "Serine/threonine-protein kinase SIK3 (SIK3, Homo sapiens, UniProt Q9Y2K2)", "read-out": "binding", "method": "competition with immobilised ligand", "concentration": "10 µM", "inhibition [%]": 35}
{"Compound": "C#Cc1n[nH]c2c(-c3cn(C(C)c4ccccn4)c(=O)[nH]c3=O)cc(F)cc12 (centres unmarked)", "target": "Tyrosine-protein kinase receptor TYRO3 (TYRO3, Homo sapiens, UniProt Q06418)", "read-out": "enzyme activity", "mode": "inhibitor", "concentration": "1 µM", "inhibition [%]": 79}
{"Compound": "CN(CCN1CCC(OC(=O)Nc2ccccc2-c2ccccc2)CC1)C(=O)c1ccc(CN2CCC(C(N)=O)CC2)cc1", "target": "CCKBR", "read-out": "ligand displacement", "method": "radioligand", "concentration": "1 µM", "inhibition [%]": -9}
{"Compound": "CCN(C(=O)Oc1nsnc1N1CCCCC1)c1ccccc1", "target": "FAAH", "read-out": "enzyme activity", "mode": "inhibitor", "concentration": "10 µM", "notes": "cell membranes", "inhibition [%]": 24}
{"Compound": "Cn1cc(-c2cc(F)cc(N3CCn4c(cc5c4CCCC5)C3=O)c2CO)cc(Nc2ccc(N3CCN(C4COC4)CC3)cn2)c1=O", "target": "Mitogen-activated protein kinase kinase kinase 8 (MAP3K8, Homo sapiens, UniProt P41279)", "read-out": "enzyme activity", "mode": "inhibitor", "concentration": "0.1 µM", "inhibition [%]": 17}
{"Compound": "CN(C(=O)Oc1nsnc1N1CCCCC1)c1cccc([N+](=O)[O-])c1", "target": "FAAH", "read-out": "enzyme activity", "mode": "inhibitor", "concentration": "10 µM", "notes": "cell membranes", "inhibition [%]": 11}
{"Compound": "CCOC(=O)c1ccc(OC(=O)CCCCCNC(=N)N)cc1", "target": "MMP3", "read-out": "enzyme activity", "mode": "inhibitor", "concentration": "10 µM", "inhibition [%]": 18}
{"Compound": "CN(C(=O)Oc1nsnc1N1CCCCC1)c1ccccc1[N+](=O)[O-]", "target": "FAAH", "read-out": "enzyme activity", "mode": "inhibitor", "concentration": "10 µM", "notes": "cell membranes", "inhibition [%]": 46}
{"Compound": "COc1ccc(S(=O)(=O)N2CCCCC2)cc1C", "target": "CCKBR", "read-out": "ligand displacement", "method": "radioligand", "concentration": "10 µM", "inhibition [%]": "< 30"}
